Shown are actives, neighbours in structure and some others; about 5.8% of the full set was active somewhere.
GASC1 inh: KDM4C (human) demethylase inhibition; 96,000 compounds, 0.15% hits; Q9H3R0; inhibition, % at 12.5 µM; GST-KDM4C 2-372, H3K9me3 peptide, LANCE TR-FRET;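 active means mean replicate inhibition above about 25%, with at least 55% of replicates also reaching it, limit read from the data, passing the limit was not always enough; inconclusive means only one of those two conditions met; inactive means neither condition met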
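material = GST-tagged GASC-1 (JMJD2C) catalytic fragment, aa 2-372 | amount = enzyme final amount 10 nM | medium = HEPES buffer, pH 7.5, plus ascorbate | also added = H3K9me3 peptide substrate, Fe(II), 2-oxoglutarate | dosing = single dose | times = 30 min demethylation and 1 h detection at room temperature | detection = LANCE TR-FRET | read-out basis = Fall in 671/618 emission ratio as inhibition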
Pf Dd2 inh: P. falciparum Dd2 growth inhibition; SYBR Green, 72 h; stronger effect = lower value; activity change, % at 10 µM; 94,000 compounds, 2.3% hits; in the data active means activity change below about -80%; inconclusive means no clear call, values can overlap the other calls
IDH1 R132H inh: IDH1 R132H (human) inhibition. O75874. IDH1 R132H reductase, diaphorase/resazurin fluorescence, 60 min. 70,000 compounds, 0.18% hits. inhibition, % at 10 µM; in the data active means inhibition above about 34%; inconclusive means no clear call, values can overlap the other calls; inactive means below about 11%
Target sequence (O75874 whole entry R132H): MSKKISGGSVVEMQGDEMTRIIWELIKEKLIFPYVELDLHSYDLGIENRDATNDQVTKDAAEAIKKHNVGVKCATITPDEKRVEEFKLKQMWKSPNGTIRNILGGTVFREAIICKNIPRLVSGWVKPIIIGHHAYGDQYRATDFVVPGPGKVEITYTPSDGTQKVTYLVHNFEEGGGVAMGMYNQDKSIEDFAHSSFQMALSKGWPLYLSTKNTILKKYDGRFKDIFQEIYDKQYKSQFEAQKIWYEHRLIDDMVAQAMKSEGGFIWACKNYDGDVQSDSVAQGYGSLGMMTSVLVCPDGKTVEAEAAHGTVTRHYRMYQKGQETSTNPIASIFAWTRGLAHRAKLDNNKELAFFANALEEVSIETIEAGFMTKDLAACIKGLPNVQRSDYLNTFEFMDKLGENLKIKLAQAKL
T cruzi growth-1: inhibitors of T. cruzi proliferation | T. cruzi beta-gal in NIH3T3, GalScreen luminescence, 90 h | inhibition, % at 8.34 µM | 77,000 compounds, 5.9% hits | AID 624255;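 active means mean inhibition above about 93%, with at least 55% of replicates each passing it, limit read from the data, passing the limit was not always enough; inconclusive means only one of those two conditions holds; inactive means neither condition holds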
T cruzi growth-2: Trypanosoma cruzi proliferation inhibition. T. cruzi beta-gal in NIH3T3, GalScreen luminescence, 90 h. AID 651739. 5,600 compounds, 72% hits. inhibition, % at 8.35 µM. shares compounds with T cruzi growth-1;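 active means mean replicate inhibition above about 95% and at least 55% of replicates individually reaching it, limit read from the data; inconclusive means only one of the two criteria is met; inactive means neither criterion is met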
T cruzi growth-3: blocks T. cruzi growth in NIH3T3 host cells; T. cruzi beta-gal in NIH3T3, GalScreen luminescence, 90 h; inhibition, % at 2.09 µM; AID 651740; shares compounds with T cruzi growth-1; 5,600 compounds, 21% hits;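 active means mean inhibition above about 95%, with at least 55% of replicates also reaching it, limit read from the data; inconclusive means meets just one of the two conditions; inactive means meets neither condition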
3T3 cytotox: NIH/3T3 (mouse) viability loss; NIH/3T3 viability, CellTiter-Glo ATP luminescence, 90 h; cytotoxicity (signal decrease), % at 8.35 µM; AID 651742; 5,600 compounds, 14% hits; shares compounds with T cruzi growth-1;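 active means mean signal decrease across replicates above about 35% based on untreated-well scatter, with enough replicates individually passing, limit read from the data; inconclusive means no rule stated though some were filed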
3T3 cytotox 2: cytotoxicity in mouse NIH/3T3 fibroblasts | shares compounds with T cruzi growth-1 | AID 651744 | 5,600 compounds, 56% hits | NIH/3T3 viability, CellTiter-Glo ATP luminescence, 90 h | inhibition, % at 24.9 µM;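 active means mean loss of cell viability signal at or above a set limit, and enough replicates individually reaching it; inconclusive means meets only the mean limit or only the replicate share; inactive means meets neither condition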
A number is an active result.

What do the screens show for `CC(C)(C)NC(=O)CSc1nnc(-c2ccccc2Cl)n1-c1ccccc1`?
IDH1 R132H inh: inactive

What do the screens show for `COc1ccc(CN(C)C[C@H]2Oc3ccc(NC(=O)NC(C)C)cc3CC(=O)N([C@H](C)CO)C[C@H]2C)cc1`?
GASC1 inh: inactive; Pf Dd2 inh: inactive; IDH1 R132H inh: inactive

What do the screens show for `O=C(Nc1ccc(C(F)(F)F)cc1)Nc1ccc2c(c1)[C@@H]1C[C@@H](CC(=O)N3CCc4ccccc4C3)O[C@H](CO)[C@@H]1O2`?
GASC1 inh: inactive; Pf Dd2 inh: inactive; IDH1 R132H inh: inactive; T cruzi growth-1: 138; T cruzi growth-2: 97; T cruzi growth-3: inconclusive; 3T3 cytotox: inactive; 3T3 cytotox 2: 104

What do the screens show for `O=C(C[C@@H]1CC[C@H]2[C@@H](COC[C@H](O)CN2C(=O)Nc2ccc(Cl)c(Cl)c2)O1)NCc1ccc(Cl)cc1`?
GASC1 inh: inactive; Pf Dd2 inh: inactive; T cruzi growth-1: inactive

Results for CN(C)c1ccc2c(c1)[C@H]1C[C@H](CC(=O)NCc3ccc(-c4ccccc4)cc3)O[C@@H](CO)[C@H]1O2 ?
GASC1 inh: inactive; Pf Dd2 inh: inactive; IDH1 R132H inh: inactive; T cruzi growth-1: 113.7; T cruzi growth-2: 110.3; T cruzi growth-3: 102.4; 3T3 cytotox: inactive; 3T3 cytotox 2: inactive

Results for C[C@H](CO)N1C[C@H](C)[C@H](CN(C)S(=O)(=O)c2ccccc2F)Oc2cc(-c3ccccc3)ccc2S1(=O)=O ?
GASC1 inh: inactive; Pf Dd2 inh: inactive; IDH1 R132H inh: inactive; T cruzi growth-1: 120; T cruzi growth-2: 100; T cruzi growth-3: inactive; 3T3 cytotox: inconclusive; 3T3 cytotox 2: 45

How did COc1ccc(S(=O)(=O)N(C)C[C@H]2OCCCC[C@@H](C)Oc3ccc(N(C)C)cc3C(=O)N([C@H](C)CO)C[C@H]2C)cc1 do in these assays?
GASC1 inh: inactive; Pf Dd2 inh: inactive; IDH1 R132H inh: inactive; T cruzi growth-1: 116.7; T cruzi growth-2: inactive; T cruzi growth-3: inactive; 3T3 cytotox: inactive; 3T3 cytotox 2: inactive

How did CO[C@H]1O[C@H](CO)[C@@H](OC(=O)Nc2ccccc2)[C@H](OC(=O)Nc2ccccc2)[C@H]1OC(=O)Nc1ccccc1 do in these assays?
IDH1 R132H inh: inactive

Results for C[C@H](CO)N1C[C@H](C)[C@@H](CN(C)Cc2ccc(Oc3ccccc3)cc2)Oc2ccc(NC(=O)Nc3ccccc3)cc2C1=O ?
GASC1 inh: inactive; Pf Dd2 inh: inactive; T cruzi growth-1: inactive

What do the screens show for `O=C([C@H]1N[C@H]2c3ccc(/C=C/c4ccccc4)c(=O)n3C[C@H]2[C@@H]1CO)N1CCCCC1`?
GASC1 inh: inactive; T cruzi growth-1: active; T cruzi growth-2: inactive; T cruzi growth-3: inactive; 3T3 cytotox: inactive; 3T3 cytotox 2: inactive

What do the screens show for `C[C@@H]1CN([C@H](C)CO)C(=O)c2cccc(NC(=O)Nc3ccccc3)c2O[C@H]1CN(C)C(=O)NC1CCCCC1`?
GASC1 inh: inactive; Pf Dd2 inh: inactive; IDH1 R132H inh: inactive; T cruzi growth-1: inactive

How did COc1ccc(CN(C)C[C@@H]2OCCCC[C@H](C)Oc3ccc(NS(=O)(=O)c4ccc(Cl)cc4)cc3C(=O)N([C@@H](C)CO)C[C@@H]2C)cc1 do in these assays?
IDH1 R132H inh: inactive

How did Cc1noc(C)c1S(=O)(=O)N(C)C[C@@H]1Oc2ccc(NC(=O)CCCN(C)C)cc2C(=O)N([C@@H](C)CO)C[C@@H]1C do in these assays?
GASC1 inh: inactive; Pf Dd2 inh: inactive; IDH1 R132H inh: inactive; T cruzi growth-1: inactive

Results for COc1cc(C(=O)OCc2ccc(-c3cccc(Cl)c3Cl)o2)cc(OC)c1OC ?
IDH1 R132H inh: inactive

What do the screens show for `C[C@@H]1CCCCO[C@@H](CN(C)C(=O)C2CCCCC2)[C@H](C)CN([C@H](C)CO)C(=O)c2cc(N(C)C)ccc2O1`?
GASC1 inh: inactive; Pf Dd2 inh: inactive; IDH1 R132H inh: inactive; T cruzi growth-1: inconclusive; T cruzi growth-2: inactive; T cruzi growth-3: inactive; 3T3 cytotox: inactive; 3T3 cytotox 2: inactive

Results for COc1ccc(-c2ccc([C@H]3[C@@H](C#N)N(C(=O)NC4CCCCC4)[C@H]3CO)cc2)cc1 ?
GASC1 inh: inactive; Pf Dd2 inh: inactive; T cruzi growth-1: 102; T cruzi growth-2: 97; T cruzi growth-3: inactive; 3T3 cytotox: inactive; 3T3 cytotox 2: 35

How did O=C(Nc1cccc(Cl)c1)N[C@@H]1CC[C@@H](CCn2cc(Cc3ccccc3)nn2)O[C@@H]1CO do in these assays?
GASC1 inh: inactive; Pf Dd2 inh: inactive; IDH1 R132H inh: inactive; T cruzi growth-1: inconclusive; T cruzi growth-2: 97.6; T cruzi growth-3: inactive; 3T3 cytotox: inactive; 3T3 cytotox 2: 32.9

How did C[C@@H]1CN([C@H](C)CO)C(=O)c2cc(NC(=O)c3ccncc3)ccc2O[C@@H](C)CCCCO[C@@H]1CN(C)S(=O)(=O)c1ccc(Cl)cc1 do in these assays?
GASC1 inh: inactive; Pf Dd2 inh: inconclusive; T cruzi growth-1: inconclusive; T cruzi growth-2: 95.2; T cruzi growth-3: inactive; 3T3 cytotox: inactive; 3T3 cytotox 2: inactive

How did CC(=O)N1CCCCN2[C@H](C1)[C@H](c1ccc(-c3ccc(F)cc3)cc1)[C@@H]2CO do in these assays?
GASC1 inh: inactive; Pf Dd2 inh: inactive; T cruzi growth-1: inactive

Results for C[C@H]1CN([C@@H](C)CO)C(=O)Cc2cc(N(C)C)ccc2O[C@@H]1CN(C)Cc1ccc2c(c1)OCO2 ?
GASC1 inh: inactive; Pf Dd2 inh: inactive; IDH1 R132H inh: inactive; T cruzi growth-1: 107; T cruzi growth-2: 101; T cruzi growth-3: inactive; 3T3 cytotox: inactive; 3T3 cytotox 2: inactive

What do the screens show for `CCCNC(=O)N(C)C[C@H]1Oc2cc(-c3cccnc3)ccc2S(=O)(=O)N([C@@H](C)CO)C[C@@H]1C`?
GASC1 inh: inactive; Pf Dd2 inh: inactive; IDH1 R132H inh: inactive; T cruzi growth-1: inconclusive; T cruzi growth-2: inconclusive; T cruzi growth-3: inactive; 3T3 cytotox: inactive; 3T3 cytotox 2: inactive

Results for COc1ccccc1NC(=O)N[C@@H]1CC[C@H](CCn2cc(C3(O)CCCC3)nn2)O[C@@H]1CO ?
GASC1 inh: inactive; Pf Dd2 inh: inactive; IDH1 R132H inh: inactive; T cruzi growth-1: 109.5; T cruzi growth-2: inactive; T cruzi growth-3: inactive; 3T3 cytotox: inactive; 3T3 cytotox 2: inactive

How did O=C(C[C@H]1CC[C@H]2[C@@H](COC[C@H](O)CN2Cc2ccc3c(c2)OCO3)O1)N1CCCCC1 do in these assays?
GASC1 inh: inactive; T cruzi growth-1: inactive
